STEP block = STEP phosphatase inhibitors, primary screen, biochemical, fluorescence intensity, uHTS. inhibition, % at 20 µM. AID 588621, 2011. Tyrosine-protein phosphatase non-receptor type 5 (Homo sapiens), P54829. recombinant STEP, OMFP fluorogenic substrate. 360,000 tested, 0.25% active;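 active = inhibition at 20 µM, scaled per plate between control wells, above about 37%, limit read from the data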
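System: isolated STEP enzyme; schedule: 20 min enzyme reaction at room temperature, protected from light; medium: Bis-Tris buffer pH 6.0, 2.5 mM DTT, 0.005% Tween 20; signal: fluorescence, 480/540 nm; dosing: single compound dose of 20 µM, 1% DMSO final; also added: OMFP substrate, 25 µM final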
DNMT1 block = human DNMT1 methyltransferase inhibitors, primary screen, biochemical, molecular beacon, fluorescence, HinP1I cleavage, uHTS; DNA (cytosine-5)-methyltransferase 1 (Homo sapiens), P26358; inhibition (reported as % activation of signal), % at 10 µM; 360,000 tested, 0.83% active; in the data active = inhibition above about 50%
HKDC1 inhibitor = HKDC1 hexokinase inhibitors, primary screen, biochemical, fluorescence, uHTS. recombinant HKDC1, G6PDH/diaphorase resazurin coupled fluorescence. AID 493160, 2011. 340,000 tested, 0.16% active. inhibition, % at 20 µM. Q2TB90;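 active = inhibition above about 35% when tested at 20 µM, limit read from the data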
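Material: recombinant HKDC1 hexokinase; Amount: HKDC1 at 5 µg/mL; Medium: Tris pH 8.0 buffer with MgCl2, Tween-20, BSA, BME; Schedule: 90 min reaction incubation at room temperature, dark; Technique: coupled resazurin fluorescence, excitation 525 nm, emission 613 nm.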
Scp1 inh = Scp-1 phosphatase inhibitors, primary screen, biochemical, colorimetric, uHTS; Carboxy-terminal domain RNA polymerase II polypeptide A small phosphatase 1 (Homo …; Recombinant Scp1, phosphopeptide, malachite green phosphate absorbance; inhibition, % at 20 µM; 340,000 tested, 0.88% active; AID 493091, 2011;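 active = inhibition above about 50% at 20 µM, limit read from the data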
Target sequence (Q9GZU7 76-261 limits assumed): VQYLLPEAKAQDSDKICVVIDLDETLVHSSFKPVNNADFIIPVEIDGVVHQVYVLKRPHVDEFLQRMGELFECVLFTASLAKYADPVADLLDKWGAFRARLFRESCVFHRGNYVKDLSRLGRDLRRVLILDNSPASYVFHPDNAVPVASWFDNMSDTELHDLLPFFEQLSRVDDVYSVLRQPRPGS
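Test system: SCP-1 phosphatase catalytic domain, residues 76-261 | Compound dosing: One concentration, 20 µM, with 1.0% DMSO | Schedule: 45 min room-temperature reaction, 5 min colour, 30 min stabiliser | Detection: Absorbance at 630 nm | Read-out basis: % inhibition of SCP-1 phosphate liberation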
SUMO1-SIM PPI = modulators of SUMO1 protein-protein interactions, primary screen, biochemical, uHTS. SUMO1 binding to a labelled peptide, TR-FRET, 1 h. 360,000 tested, 0.33% active. Small ubiquitin-related modifier 1 (Homo sapiens), P63165. AID 602429, 2012. inhibition, % at 20 µM; in the data active = inhibition above about 37%
Target sequence (P63165 whole entry, looked up): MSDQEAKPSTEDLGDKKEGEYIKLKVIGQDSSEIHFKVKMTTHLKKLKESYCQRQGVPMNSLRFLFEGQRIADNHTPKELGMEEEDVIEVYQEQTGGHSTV
LMPTP inh = LMPTP phosphatase inhibitors, primary screen, biochemical, fluorescence intensity, uHTS. 360,000 tested, 0.22% active. recombinant LMPTP-A, OMFP fluorogenic substrate. inhibition, % at 20 µM;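 active = compounds that cut the enzyme signal by at least half of the control window in the single-dose screen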
Target sequence (P24666 whole entry, looked up): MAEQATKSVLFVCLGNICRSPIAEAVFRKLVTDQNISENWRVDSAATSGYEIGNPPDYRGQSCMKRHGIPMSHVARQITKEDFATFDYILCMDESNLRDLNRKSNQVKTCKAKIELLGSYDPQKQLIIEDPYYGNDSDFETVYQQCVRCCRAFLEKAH
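test system = LMPTP-A | amount = 0.625 nM LMPTP-A final | reagent = fluorogenic phosphatase substrate OMFP at 400 µM final | incubation = 50 min at room temperature | benchmarks = no-enzyme low control, uninhibited high control | medium = Bis-Tris pH 6.0, DTT, detergent | signal = fluorescence intensity of OMFP turnover product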
Scp-1 conf = Scp-1 phosphatase inhibitors, retest, confirmation, biochemical, colorimetric, single concentration; shares compounds with Scp1 inh; recombinant SCP-1 catalytic domain, phosphate release, malachite green absorbance; inhibition, % at 20 µM; 2,500 tested, 61% active; AID 540281, 2011
MG interference = colorimetric readout interference by compounds, confirmation, artefact control for Scp-1 inhibitor project, biochemical, single concentration; shares compounds with Scp1 inh; Colorimetric interference counterscreen, malachite green absorbance 630 nm; apparent inhibition (interference), % at 20 µM; 2,500 tested, under 10 active; AID 540313, 2011;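 note: compounds added after enzyme reaction finished so only phosphate colour detection is probed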
Scp1 DSF = Scp-1 binding by thermal shift, confirmation, orthogonal assay for Scp-1 inhibitor project, biophysical, differential scanning fluorimetry; shares compounds with Scp1 inh; Recombinant SCP1, Sypro Orange thermal shift Tm; thermal shift relative to vanadate control, % at 40 µM; 1,500 tested, 25% active;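 active = substances whose mean melting-temperature shift, as a percentage of the reference inhibitor's shift, reaches about 5.3%, limit read from the data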
Of the large screens only hits and unclear results are named; the others gave an inactive call (follow-up assays come after a bar, where shown). Only some compounds are listed: those with a hit (about 1.8% of all), similar ones and a draw of the others.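 Rule for the calls, unless noted: active = inhibition of at least 30% at 20 µM; inactive = the rest.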

CCOC(=O)c1ccccc1NC(=O)C=C(C)C	none
CC(=O)Nc1ccc2c(O)cc(S(=O)(=O)O)cc2c1	Scp1 inh 58.7 | Scp-1 conf 46.3 | MG interference inactive | Scp1 DSF inactive
Cc1ccc(C)c(OCC(=O)Nc2ccc(N3CCOCC3)cc2N2CCOCC2)c1	none
COc1cc(CC(=O)C(=O)O)oc(=O)c1	none (no result: HKDC1 inhibitor, Scp1 inh)
Cc1cc(=O)oc2cc(NC(=O)c3cc(F)ccc3F)ccc12	Scp1 inh 86 | Scp-1 conf 62 | MG interference inactive | Scp1 DSF inactive
Cc1ccccc1C(=O)NC(=S)Nc1ccc2[nH]c(=O)[nH]c2c1	none
O=C(NCCNCc1ccccc1)c1ccco1	DNMT1 block 67.6, Scp1 inh 69.8 | Scp-1 conf 49.5 | MG interference inactive | Scp1 DSF 9.6
CC(C)(C)OC(=O)NCCCCCc1cn(CC(=O)NCCCCCCCCCCC(=O)N2CCN(C(=O)OC(C)(C)C)CC2)nn1	Scp1 inh 61.3 | Scp-1 conf inactive | MG interference inactive
CN(/N=C/c1ccncc1)C1=NCCN1	Scp1 inh 85.5 | Scp-1 conf inactive | MG interference inactive
O=C(O)c1cc(S(=O)(=O)N2CCCCC2)ccc1N1CCCCC1	none
CSc1nnc(-c2ccc(NC(=O)CCc3ccccc3)cc2)n1C	Scp1 inh 101.6 | Scp-1 conf inactive | MG interference inactive
Nc1ccc(Oc2ncccn2)c(Cl)c1	none
CCOC(=O)c1ccc(COC(=O)c2ccc3c(c2)-c2ccccc2C3=O)cc1	none
Cc1cc(C)n2cc(CSc3nnc(-c4ccccc4)o3)nc2n1	Scp1 inh 79.6 | Scp-1 conf inactive | MG interference inactive
COc1cccc(/C=N/NC(=O)CNC(=O)c2ccc3c(c2)OCCO3)c1O	none
CC(=O)OCC1=C(C(=O)O)N2C(=O)C(NC(=O)c3ccc(F)cc3)C2SC1 (stereo not drawn)	none
Cc1c(C)c2ccc(OCC(=O)Nc3cccnc3)c(C)c2oc1=O	none
COc1ccc(/C=N\NC(=O)c2ccccc2F)cc1COc1ccc(F)cc1F	none
O=C(c1cc2c(s1)CCCC2)N1CCN(Cc2ccc3c(c2)OCO3)CC1	none
CCc1ccc(CNCCNC(=O)c2ccco2)cc1	none
C=CCn1cnc2c(c1=O)c1nc3ccccc3nc1n2/N=C/c1cccc(OC)c1OC	Scp1 inh 96.3 | Scp-1 conf 62.0 | MG interference inactive | Scp1 DSF inactive
Fc1ccc(Oc2ccnc(Cl)n2)c(Cl)c1	Scp1 inh 50.6 (no result: STEP block, DNMT1 block, SUMO1-SIM PPI, LMPTP inh) | Scp-1 conf inactive | MG interference inactive
O=C(NCc1ccccc1)C(c1ccc(-c2ccccc2)cc1)n1c(=O)c(-c2cc3ccccc3[nH]2)nc2ccccc21 (stereo not drawn)	none (no result: STEP block, DNMT1 block, HKDC1 inhibitor, Scp1 inh)
COc1ccc2[nH]c(=O)c(CN(C(=O)c3ccco3)C(C)C)cc2c1	Scp1 inh 60.1 | Scp-1 conf inactive | MG interference inactive
Cn1c(SCC(=O)Nc2nncs2)nnc1C1CC1	Scp1 inh 79 | Scp-1 conf 53 | MG interference inactive | Scp1 DSF 5.5
CC(C)OCCOc1ccc2oc(-c3ccco3)cc(=O)c2c1	Scp1 inh 61 | Scp-1 conf 60 | MG interference inactive | Scp1 DSF inactive
CCN(C(=O)COC(=O)c1[nH]c(C)c(C(C)=O)c1C)C1CCS(=O)(=O)C1 (stereo not drawn)	Scp1 inh 69.9 | Scp-1 conf inactive | MG interference inactive
Cc1ccc(CNC(=O)c2cc3c(=O)n4ccccc4nc3n(Cc3ccco3)c2=N)cc1	none
O=c1[nH]n2c(=O)c3c([nH]c2c1N=Nc1cccc(Cl)c1)CCCC3	Scp1 inh 94.6 | Scp-1 conf 46.1 | MG interference inactive | Scp1 DSF 30.0
O=C(OCC(=O)N1CCCc2ccccc21)c1ccc(F)c(S(=O)(=O)N2CCOCC2)c1	none
CCc1nnc(NC(=O)CSC(=S)N2CCOCC2)s1	Scp1 inh 67.3 | Scp-1 conf inactive | MG interference inactive
O=C(CCCN1C(=O)/C(=C\c2cccs2)SC1=S)NNC(=O)c1cccnc1	none
O=C(CCCCCNC(=O)c1ccccc1)N/N=C/c1ccco1	Scp1 inh 52 | Scp-1 conf 32 | MG interference inactive | Scp1 DSF inactive
COCCNC(=O)C1C(=O)Nc2ccccc2C(=O)N1Cc1ccccc1 (stereo not drawn)	none (no result: STEP block, DNMT1 block, HKDC1 inhibitor, Scp1 inh)
CC(C)C(=O)N1CCCC1(C)C(=O)Nc1ccc2c(c1)OCO2 (stereo not drawn)	none (no result: HKDC1 inhibitor, Scp1 inh)
COc1ccc(Cn2c(C3CCCCC3)nc3c(c(=O)c4ccccc4n3C)c2=O)cc1	Scp1 inh 87 (no result: STEP block, DNMT1 block, SUMO1-SIM PPI, LMPTP inh) | Scp-1 conf 55 | MG interference inactive | Scp1 DSF inactive
Cn1c(SCc2cc(=O)n3cc(Br)ccc3n2)nnc1C1COc2ccccc2O1 (stereo not drawn)	Scp1 inh 61.4 | Scp-1 conf 40.6 | MG interference inactive | Scp1 DSF inactive

From PubChem
